Test results: ChEMBL document CHEMBL1154152, “Synthesis of some novel bioactive 4-oxy/thio substituted-1H-pyrazol-5(4H)-ones via efficient cross-Claisen condensation” (2009)
Values after ≈ are worked out from the molar mass of the structure shown.

Legend:
Type in all cases: functional
[1] = system: Trichophyton mentagrophytes; assay: Antifungal activity against Trichophyton mentagrophytes after 3 to 4 days by serial plate dilution method
Talaromyces marneffei [2] = assay: Antifungal activity against Penicillium marneffei after 3 to 4 days by serial plate dilution method
How it was run: (§1)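 Sabouraud's agar made from peptone, D-glucose and agar, pH 5.7, and lawned with a fungal spore suspension in normal saline. Wells cut with an agar punch received 10–50 mg/ml test compound in DMSO; DMSO-only control plates. Triplicate plates kept at 37 °C for 3–4 days.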

Staphylococcus aureus = assay: Antibacterial activity against Staphylococcus aureus ATCC 25923 after 24 hrs by disk diffusion method; details: for MIC: Staphylococcus aureus, ATCC 25923, 24 h
How it was run: (§2)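 Discs with each concentration, in triplicate, on nutrient agar seeded with fresh bacteria. Incubated 37 °C for 24 h, with solvent and growth controls. Zones of inhibition and MIC recorded.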

Escherichia coli = assay: Antibacterial activity against Escherichia coli ATTC 25922 after 24 hrs by disk diffusion method; details: for MIC: Escherichia coli, ATTC 25922, 24 h; how it was run: as §2
Pseudomonas aeruginosa = assay: Antibacterial activity against Pseudomonas aeruginosa ATTC 27853 after 24 hrs by disk diffusion method; details: for MIC: Pseudomonas aeruginosa, ATTC 27853, 24 h; how it was run: as §2
Klebsiella sp. = assay: Antibacterial activity against Klebsiella sp. after 24 hrs by disk diffusion method; details: for MIC: Klebsiella sp., 24 h; how it was run: as §2
[3] = system: Trichophyton mentagrophytes; assay: Antifungal activity against Trichophyton mentagrophytes at 10 to 50 ug/ml after 3 to 4 days by serial plate dilution method
Talaromyces marneffei [4] = assay: Antifungal activity against Penicillium marneffei at 10 to 50 ug/ml after 3 to 4 days by serial plate dilution method
Aspergillus flavus [5] = assay: Antifungal activity against Aspergillus flavus at 10 to 50 ug/ml after 3 to 4 days by serial plate dilution method
Aspergillus flavus [6] = assay: Antifungal activity against Aspergillus flavus after 3 to 4 days by serial plate dilution method; how it was run: as §1
Aspergillus fumigatus [7] = assay: Antifungal activity against Aspergillus fumigatus at 10 to 50 ug/ml after 3 to 4 days by serial plate dilution method
Aspergillus fumigatus [8] = assay: Antifungal activity against Aspergillus fumigatus after 3 to 4 days by serial plate dilution method

Compound	MIC [1]	MIC (Talaromyces marneffei [2])	inhibition zone (IZ) (Staphylococcus aureus)	MIC (Staphylococcus aureus)	inhibition zone (IZ) (Escherichia coli)	MIC (Escherichia coli)	inhibition zone (IZ) (Pseudomonas aeruginosa)	MIC (Pseudomonas aeruginosa)	inhibition zone (IZ) (Klebsiella sp.)	MIC (Klebsiella sp.)	inhibition zone (IZ) [3]	inhibition zone (IZ) (Talaromyces marneffei [4])	inhibition zone (IZ) (Aspergillus flavus [5])	MIC (Aspergillus flavus [6])	inhibition zone (IZ) (Aspergillus fumigatus [7])	MIC (Aspergillus fumigatus [8])
CCC1=NNC(=O)C1SCc1ccccc1 (stereo not drawn)	6.25 µg/mL (≈ 26.7 µM)	6.25 µg/mL (≈ 26.7 µM)	16 mm	6.25 µg/mL (≈ 26.7 µM)	17 mm	6.25 µg/mL (≈ 26.7 µM)	20 mm	6.25 µg/mL (≈ 26.7 µM)	17 mm	6.25 µg/mL (≈ 26.7 µM)	17 mm	19 mm	17 mm	6.25 µg/mL (≈ 26.7 µM)	17 mm	6.25 µg/mL (≈ 26.7 µM)
O=C1NN=C(c2ccc(Cl)cc2)C1Oc1ccccc1 (stereo not drawn)	50 µg/mL (≈ 174 µM)	50 µg/mL (≈ 174 µM)	21 mm	6.25 µg/mL (≈ 21.8 µM)	12 mm	25 µg/mL (≈ 87.2 µM)	<10 mm	50 µg/mL (≈ 174 µM)	<10 mm	50 µg/mL (≈ 174 µM)	<10 mm	<10 mm	<10 mm	50 µg/mL (≈ 174 µM)	<10 mm	50 µg/mL (≈ 174 µM)
CC(C)CC1=NN(C)C(=O)C1Oc1ccccc1 (stereo not drawn)	6.25 µg/mL (≈ 25.4 µM)	6.25 µg/mL (≈ 25.4 µM)	19 mm	6.25 µg/mL (≈ 25.4 µM)	12 mm	25 µg/mL (≈ 101 µM)	19 mm	6.25 µg/mL (≈ 25.4 µM)	17 mm	6.25 µg/mL (≈ 25.4 µM)	18 mm	19 mm	18 mm	6.25 µg/mL (≈ 25.4 µM)	16 mm	6.25 µg/mL (≈ 25.4 µM)
CCC1=NN(c2ccc(F)cc2)C(=O)C1Oc1ccccc1 (stereo not drawn)	6.25 µg/mL (≈ 21 µM)	6.25 µg/mL (≈ 21 µM)	16 mm	6.25 µg/mL (≈ 21 µM)	14 mm	25 µg/mL (≈ 83.8 µM)	18 mm	6.25 µg/mL (≈ 21 µM)	20 mm	6.25 µg/mL (≈ 21 µM)	21 mm	17 mm	19 mm	6.25 µg/mL (≈ 21 µM)	21 mm	6.25 µg/mL (≈ 21 µM)
O=C1NN=C(COc2ccccc2)C1Oc1ccccc1 (stereo not drawn)	6.25 µg/mL (≈ 22.1 µM)	6.25 µg/mL (≈ 22.1 µM)	18 mm	6.25 µg/mL (≈ 22.1 µM)	17 mm	6.25 µg/mL (≈ 22.1 µM)	16 mm	6.25 µg/mL (≈ 22.1 µM)	19 mm	6.25 µg/mL (≈ 22.1 µM)	19 mm	18 mm	20 mm	6.25 µg/mL (≈ 22.1 µM)	21 mm	6.25 µg/mL (≈ 22.1 µM)
COCC1=NNC(=O)C1SCc1ccccc1 (stereo not drawn)	50 µg/mL (≈ 200 µM)	50 µg/mL (≈ 200 µM)	17 mm	6.25 µg/mL (≈ 25 µM)	<10 mm	50 µg/mL (≈ 200 µM)	<10 mm	50 µg/mL (≈ 200 µM)	<10 mm	50 µg/mL (≈ 200 µM)	<10 mm	<10 mm	<10 mm	50 µg/mL (≈ 200 µM)	<10 mm	50 µg/mL (≈ 200 µM)
CC(C)CC1=NNC(=O)C1Sc1ccc(Cl)cc1 (stereo not drawn)	6.25 µg/mL (≈ 22.1 µM)	6.25 µg/mL (≈ 22.1 µM)	18 mm	6.25 µg/mL (≈ 22.1 µM)	11 mm	25 µg/mL (≈ 88.4 µM)	17 mm	6.25 µg/mL (≈ 22.1 µM)	16 mm	6.25 µg/mL (≈ 22.1 µM)	19 mm	20 mm	18 mm	6.25 µg/mL (≈ 22.1 µM)	17 mm	6.25 µg/mL (≈ 22.1 µM)
Cc1cc(C2CCCCC2)n(O)c(=O)c1.NCCO [CICLOPIROX OLAMINE]	3.12 µg/mL	6.25 µg/mL	–	–	–	–	–	–	–	–	27 mm	23 mm	27 mm	3.12 µg/mL	26 mm	6.25 µg/mL
O=C(O)c1cn(C2CC2)c2cc(N3CCNCC3)c(F)cc2c1=O [CIPROFLOXACIN]	–	–	23 mm	6.25 µg/mL (≈ 18.9 µM)	32 mm	6.25 µg/mL (≈ 18.9 µM)	28 mm	6.25 µg/mL (≈ 18.9 µM)	24 mm	6.25 µg/mL (≈ 18.9 µM)	–	–	–	–	–	–
